# Compound activity: PubChem, several laboratories
# Most compounds without a hit are left out; they make up all but 3% or so of the library.
# Tn6 DDE FP – DD(E)-Tn6 binding inhibition, primary FP screen | 370,000 tested, 0.21% active | inhibition, % at 8.3 µM | P02675 | Fibrin DD(E) TRITC-Tn6 fluorescence polarization displacement;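 active = inhibition above a per-campaign cutoff: mean of compounds within control limits plus 3 SD, cut at about 15% in these data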;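 also: 0% = median of all compound wells on the plate and 100% = blocking peptide control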
# DDE Tn7 FP inh – DD(E)-Tn7 binding inhibition, primary FP screen; P02675; FP displacement of FITC-Tn7 peptide from fibrin DD(E); 0% = median of compound wells per plate; inhibition, % at 8.3 µM; 370,000 tested, 0.13% active; AID 720508;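 active = inhibition above the mean of compounds falling within the control limits plus 3 SD of them, cut at about 14% in these data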;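 also: 0% = plate median of compound wells and 100% = 10 µM Aha-Tn7 peptide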
#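 System: human fibrin DD(E); quantity: Fibrin-DD(E) at 2 µM final; also added: fluorescent Tn7 probe at 0.1 µM; compound dosing: single nominal test concentration of 8.3 µM per compound; schedule: 10 min preincubation, 3 h with tracer, room temperature; detection: fluorescence polarization of the labelled Tn7 tracer; repeats: one replicate per compound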
# PLCb3 inh – blocks human PLC-beta3 enzyme activity. Q01970. Purified PLC-beta3, fluorogenic substrate, fluorescence. inhibition, % at 12.2 µM. 370,000 tested, 0.18% active;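 also: 0% = median of compound wells on plate and 100% = full blocker control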
# CendR NRP1 mod – alters CendR peptide binding to human NRP-1 | FAM-RPARPAR peptide binding to NRP-1, fluorescence polarization | 360,000 tested, 0.85% active | O14786 | inhibition, % at 25 µM | AID 602438;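 active = inhibition or corrected inhibition above about 18%, plus a signal ratio from 0.5 to 1.5, limit read from the data, passing the limit was not always enough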
# proKLK7 act – activates the human kallikrein-7 zymogen; 370,000 tested, 0.9% active; AID 652039; purified proKLK7, EDANS-DABCYL substrate fluorescence; 100% is mature enzyme control, 0% vehicle; activation, % at 7 µM;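 active = activation above the mean of all tested compounds plus 3 SD, computed per campaign excluding outliers beyond control limits, cut at about 13% in these data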
# PLC-gamma1 inh – PLC-gamma1 (human) inhibition, primary screen. P19174. purified PLC-gamma1, fluorogenic substrate, fluorescence. inhibition, % at 12.2 µM. 370,000 tested, 0.84% active; in the data active = inhibition above about 9.5%
# PLCg1 ctr – PLC-gamma1 inhibition, counter-screen for PLC-beta3 hits; shares compounds with PLC-gamma1 inh; purified PLC-gamma1, fluorogenic substrate, fluorescence; inhibition, % at 12.3 µM; 3,300 tested, 3.1% active; in the data active = inhibition above about 9.5%
# PLCb3 confirm – human PLC-beta3 inhibition, confirmation; 3,300 tested, 1% active; purified PLC-beta3, fluorogenic substrate fluorescence; inhibition, % at 12.3 µM; shares compounds with PLC-gamma1 inh
# An asterisk follows results filed as active; i = inactive; . = no result shown. Rule as the data show it, unless noted: active = inhibition above about 11%; inactive = the rest.
SMILES,Tn6 DDE FP,DDE Tn7 FP inh,PLCb3 inh,CendR NRP1 mod,proKLK7 act,PLC-gamma1 inh,PLCg1 ctr,PLCb3 confirm
CN(CCNC(=O)C1CCN(S(=O)(=O)c2cnc[nH]2)CC1)Cc1ccccc1,6,6,1,-5,1,12*,8,9
CCOC(=O)[C@@]12CN(C(=O)OC(C)(C)C)CC=C1N(Cc1ccc(OC)cc1)C(=O)[C@H]2CC(=O)NCc1ccc(C)o1,-2,6,-1,.,0,1,.,.
COc1ccc(NC(=S)Nc2ccccc2C(F)(F)F)cc1,-6,5,-2,0,-1,3,.,.
O=C(c1cc2c(ccc3ccccc32)o1)N1CCCCC1,-3,4,-2,-4,0,2,.,.
COc1ccc(OC[C@@H](O)CN2CCC(C(O)(c3ccccc3)c3ccccc3)CC2)cc1,-2,2,9,.,0,6,.,.
C#CCOCCOCCOCCNc1nc(N2CCN(C(=O)CCCCCCCCCCNC(=O)[C@H]([C@@H](C)CC)n3cc(CCCCCN)nn3)CC2)nc(N2CCN(C(=O)CCCCCCCCCCNC(=O)[C@H]([C@@H](C)CC)n3cc(CCCCN=C(N)N)nn3)CC2)n1,.,.,.,11,.,.,.,.
CCCCNC(=O)C1CC(=O)N(C2CCCC2)C1 (configuration not stated),3,2,0,-1,0,12*,-5,-3
CC(C)C[C@H]1CNC(=O)C(=O)N1C[C@H](Cc1ccc(O)cc1)NC(=O)Cc1ccccc1,5,0,1,0,0,-1,.,.
CCCCCCOc1ccc(/C(N)=N/O)cc1,-7,9,6,-1,1,12*,-8,-1
CC(=O)Nc1ccc(S(=O)(=O)c2ccc(C)cc2)cc1,2,-2,-5,3,0,10*,-7,-4
O=C(O)CCC(=O)CCC(=O)c1ccc(Cl)cc1,-1,-4,1,-7,1,11*,-5,-1
CCn1c(CNC(=O)COc2ccc(C(C)C)cc2)nnc1SCC(=O)Nc1cc(F)ccc1C,0,-6,8,4,0,10*,-1,-2
O=S1(=O)CC(N2CCSCC2)CN1Cc1cn(Cc2ccc(C(F)(F)F)cc2)nn1 (configuration not stated),-2,-4,6,-2,0,13*,-3,1
COc1ccc(C(=O)NC(=S)Nc2ccccc2N2CCOCC2)cc1Br,-5,6,2,5,0,1,.,.
Cc1cc(NC(=O)CSc2nnc3c4c(C)c(C)sc4ncn23)no1,6,-4,12*,-2,-1,-6,-4,-2
CCOc1ncnc2c1sc1nc3c(cc12)COC(C)(C)C3,-4,-5,2,-2,0,10*,-4,-1
C#CCOCCOCCOCCNc1nc(N2CCN(C(=O)Cn3cc(CC(C)O)nn3)CC2)nc(N2CCN(C(=O)[C@H]([C@@H](C)CC)n3cc(CCCN=C(N)N)nn3)CC2)n1 (some centres not stated),2,-4,1,4,-1,7,.,.
COc1ccc(Cn2ccc3ccc(-c4ccc5ccn(Cc6cccc(F)c6)c5c4)cc32)cc1,-3,7,-125,.,-2,-85,.,.
CC(C)Oc1ccc(CN2CCC2(C)C(=O)Nc2ccc3c(c2)OCO3)cc1 (configuration not stated),-1,-2,8,15,0,12*,-1,5
O=C(Nc1ccc(S(=O)(=O)NCc2cccnc2)cc1)c1ccccc1Cl,10,-3,5,4,0,7,.,.
COc1ccc(NC(=O)c2ccccc2Oc2ccccc2)cc1,11,-1,-4,6,0,2,.,.
O=C1NC(Cc2ccccc2)c2nc3cc(F)ccc3c(=O)n2-c2ccccc21 (configuration not stated),-3,5,-1,.,1,11*,-5,-5
Cc1cccc(C)c1NC(=O)C1CCN(c2ncccn2)CC1,1,-2,-9,.,1,-6,.,.
COc1ccc(C(=O)COC(=O)[C@H](C)Nc2ccc(C(F)(F)F)cc2[N+](=O)[O-])cc1,-1,-2,6,-6,1,11*,-1,-3
CCOc1ccc(C(C)=O)cc1CSC(=N)N,-1,0,-7,11,0,5,.,.
SMILES,Tn6 DDE FP,DDE Tn7 FP inh,PLCb3 inh,CendR NRP1 mod,proKLK7 act,PLC-gamma1 inh,PLCg1 ctr,PLCb3 confirm
CCN(CC)c1ccc2ccc(=O)oc2c1,2,6,i,-4,11,i,.,.
O=C(NCCOCC(F)(F)C(F)F)c1cc(F)c(F)cc1Cl,1,2,2,15,0,15*,-3,-5
COC(=O)c1ccc(S(=O)(=O)N2CCC(NC(=O)COc3ccc(F)cc3)CC2)cc1,3,2,-3,.,0,1,.,.
CC(C)(C)N1Cc2nnn(CC3CCCCC3)c2-c2cc(F)ccc2S1(=O)=O,6,5,0,.,0,2,.,.
O=C1CCCC2=C1C1(CCCC1)N=C(Nc1nc3cc(Br)ccc3o1)N2,-3,7,-27,.,.,-17,.,.
O=C(N/N=C/C=C/c1ccccc1)c1ccccn1,10,5,-6,8,0,-2,.,.
COc1cccc(C(c2c(C)[nH]n(-c3ccccc3)c2=O)c2c(C)[nH]n(-c3ccccc3)c2=O)c1O,-4,9,-1,2,-1,25*,-7,-7
C[C@H](NC(=O)[C@@H]1CSC2c3ccccc3C(=O)N21)C(=O)NCCc1ccc(F)cc1 (some centres not stated),-7,1,-11,14,0,12*,-8,-7
C=CCN1C(=O)[C@H](CC(=O)NCc2ccccc2)[C@@]2(C(=O)OCC)CCCC=C12,2,4,1,.,0,1,.,.
C=CCNC(=O)CSc1nc2c(c(=O)[nH]1)CCCC2,9,-4,-1,.,0,-2,.,.
CN1CCN(C(=S)Nc2ccc(Cl)cc2Cl)CC1,0,-6,2,7,1,10*,0,3
NC(Cc1ccc(C(F)(F)F)cc1)c1csc(NC(=O)NCCc2ccccc2)n1 (configuration not stated),-8,5,-3,-1,0,12*,-7,1
Oc1ccc(C[C@@H]2CNCCN2CCc2cc(C(F)(F)F)cc(C(F)(F)F)c2)cc1,-1,-2,3,-7,0,2,.,.
